Experimental data: ChEMBL document CHEMBL4513216, “Probing the Open Global Health Chemical Diversity Library for Multistage-Active Starting Points for Next-Generation Antimalarials” (ACS Infect Dis, 2020)

Assay: Toxicity liver stage against HepG2, at 10uM
Format: cell-based
Design: test concentration 10 uM, cell line HepG2-A16-CD81EGFP
Settings: human, HepG2-A16-CD81EGFP cells; read-out: INHIBITION
Procedure, shortened: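 Uninfected HepG2-A16-CD81EGFP cells, 3 × 10^3 per well, 1536-well, plated on prespotted compound at 10 μM final, parasite-free screening media added to match infected plates; puromycin 10 μM positive, DMSO 0.5% negative; run in parallel with 48 h PbLuc assay at 37 °C, 5% CO2; viability by CellTiter-Glo luminescence, normalized to controls.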

SMILES	cytotoxicity at 10 µM [%]
O=S(=O)(c1cnccc1N1CCN(CCO)CC1)N1CCCCC1	15.7
CCS(=O)(=O)N1CCc2ccc(NC(=O)NC3CCCCC3)cc21	-4.56
CNc1oc(-c2ccc(OC)c(S(=O)(=O)N(C)C)c2)nc1C#N	1.71
COCCn1cnc2ccc(NC(=O)C3CC3)cc2c1=O	-7.89
CN1C(=O)c2cccc(NC(=O)c3ccc4c(c3)OCCO4)c2C1=O	4.02
Cc1cnc2c(c1NCc1ccccn1)c(=O)n(C)c(=O)n2C	-4.32
COC1(CNC(=O)NCCc2ccccc2)CCSC1 (centres undefined)	-12.6
Cc1nc(-c2noc3ccc(C(=O)NCCN(C)C)cc23)co1	2.25
Cn1ncc2c1NC(=O)CC2c1cc(Cl)ccc1F (centres undefined)	78.6
Cn1ccnc1Sc1ccc(S(N)(=O)=O)cn1	-1.6
COc1cc2nc(C)n(CC(=O)O)c(=O)c2cc1OC	5.68
Cc1nc(N(C)C)nc2c1COCC21CCN(C(=O)NC(C)C)C1 (centres undefined)	-13
O=C(O)c1ccc(COc2cccc(Cl)c2)s1	8.96
Cc1nn(C)c2cnn(CC(=O)NCc3cccs3)c12	6.28
CCN1CCCC(O)(CN(C)Cc2ccccc2F)C1 (centres undefined)	-6.43
COc1ccc2oc(-c3cn(C)nc3C)c(O)c(=O)c2c1	9.96
Cc1nc(NCCc2ccc(Cl)cc2)cc(C(=O)N2CCCCC2)n1	-23
Cc1nc(CN2CCOCC2c2[nH]ncc2C)cs1 (centres undefined)	2.15
Cc1nc(N(C)C)cc(C2(C)CCCNC2)n1 (centres undefined)	2.05
COc1ccccc1NC(=O)NCc1nnc(SC)n1C	-0.145
CCn1cc(S(=O)(=O)NCC(c2ccccc2)N2CCOCC2)c(C)n1 (centres undefined)	2.76
COc1ccccc1CN1CCC(Cc2cnc(CN(C)C)cn2)CC1	-6.45
CNC(=O)c1ccc(-c2ccc(CNS(=O)(=O)N(C)C)cc2)nc1C	-2.05

SMILES	cytotoxicity at 10 µM [%]
O=C(O)C1CN(c2cncc(Cc3ccccc3F)n2)C1	5.7
CCc1nc(CN2CCCN(Cc3noc(C4CC4)n3)CC2)cs1	-7.35
O=C(Cc1cccnc1)NC1COc2ccccc2C1=O (centres undefined)	-3.77
CS(=O)(=O)c1ccccc1-n1cc(NC(=O)CC2C=CCC2)cn1 (centres undefined)	1.78
CN(C)CCN(Cc1ccc(C#N)cc1)C(=O)c1ccn(C)c(=O)c1	16.8
C=C(C)CNc1nc(CS(=O)(=O)c2ccccc2)cs1	-8.37
COCCN(Cc1coc(-c2cccc(Cl)c2)n1)C1CC1	3.92
CN(CCOCC(F)(F)F)CC1CCN(CCO)CC1	5.68
Cc1nn(C)c(Cl)c1C1CCCN1Cc1nnc(C2CC2)n1C (centres undefined)	-2.24
CCN1CC(COC(=O)c2cc(Br)ccc2F)CC1=O (centres undefined)	5.09
CSCC(C)(O)CNC(=O)Nc1ccc(C)cc1Br (centres undefined)	-9.83
O=C(C1CCS(=O)(=O)C1)N1CCC(=Cc2cccc(F)c2)CC1 (centres undefined)	10.6
COc1ncc(NCc2ccc(C#N)cc2)cc1C(N)=O	0.217
CCC(=O)N1CCN(c2ccc(C(=O)OC)cc2)CC1C (centres undefined)	-13.5
Nc1cc2c(nn1)CCN(C(=O)Cc1ccc3c(c1)CCCC3)C2	0.696
Cn1c(NCC(=O)N2CCCC2)c(C#N)c(=O)n(C)c1=O	15.4
Clc1ccc(C2(NCc3noc(C4CC4)n3)CCC2)cc1	5.04
CC(O)CN1CCN(C(=O)CCOC(C)C)CC1 (centres undefined)	-3.86
Cc1nn(C)c(N(C)C)c1CNCc1ccnn1C	-3.35
CCc1ncc2c(n1)CN(Cc1nnc(CC)o1)CC2	-8.8
Nc1ncc(C(=O)N2CCN(c3nccs3)CC2)cc1Cl	-3.78
CNC(=O)COC(=O)c1ccoc1CN1c2ccccc2CC1C (centres undefined)	0.165
OCC1CCCN1c1cc(NCCNc2cccnn2)ncn1 (centres undefined)	18.5

SMILES	cytotoxicity at 10 µM [%]
COc1ccc(F)c(NCc2cnn(C3CCS(=O)(=O)C3)c2)c1 (centres undefined)	2.65
CN(Cc1cc(=O)c(O)co1)C1CCCN(c2ccccc2)C1 (centres undefined)	-3.17
Cc1n[nH]c(C2CN(CCCOc3cccc(Cl)c3)CCO2)n1 (centres undefined)	-5.57
CC1(C(=O)Nc2ccc(F)c(-n3cccc3)c2)CCOCC1	-0.0972
Cc1ccc(C(NC(=O)Cn2cc(C3CC3)nn2)C2CC2)cc1 (centres undefined)	-5.36
CC(C)(C)Cc1nnc(NCc2cccc(C#N)c2)o1	-16.1
Cc1cccc(-n2cnc(Cl)c2C(=O)O)c1	-1.26
Cc1csc(C(C#N)C(=O)Nc2ccccc2)n1 (centres undefined)	12.6
O=C(NCc1ccco1)N1CCOC(c2ccccc2Cl)C1 (centres undefined)	-1.91
CCOC(=O)CN(C)Cc1cnc(C)s1	20.2
COc1ccc(CNC2CCN(c3ccccc3)C2)cc1O (centres undefined)	8.63
COc1ccc(C(=O)NCCC(N)=O)c(I)c1	9.34
COc1ccccc1CC(=O)NC1CCCc2cn[nH]c21 (centres undefined)	17.1
CN(C)C(=O)N1CCN(C(=O)c2ccn3ccnc3c2)CC1	-5.02
CCN(Cc1csc(CS(C)(=O)=O)n1)c1cccc(F)c1	7.25
Cn1cccc1C(=O)NC1(C(=O)NCC2CC2)CCCC1	-3.29
COCC1CN(C(=O)Nc2cc(Cl)ccc2F)CCO1 (centres undefined)	10.7
COc1ccccc1CC(=O)NC(CC(=O)O)c1ccc(C)cc1 (centres undefined)	11.2
N#CCCCS(=O)(=O)N1CCCC1CC(=O)c1cccs1 (centres undefined)	-5.07
CCS(=O)(=O)CCNC(=O)c1ccc(-c2ccc(C)cc2)cc1F	-14.2
O=C(C1CCOCC1)N1C[C@@H]2[C@@H](C1)OCC(=O)N2CC1CC1	2.29
Cc1nonc1OCCNC(=O)COc1ccc(F)cc1F	-1.17
Cc1nc(CN(Cc2ccncc2)C2CCN(C)CC2)cs1	-2.56

SMILES	cytotoxicity at 10 µM [%]
CC(C)[C@H]1COC(=O)N1Cc1nccn1C(C)C	6.35
OCc1csc(N2C[C@@H](CN3CCCCCC3)[C@@H](CO)C2)n1	2.65
CCC(C(=O)NC1(COC)CCCC1)n1cccn1 (centres undefined)	-3.41
CC(C)=CCn1ncc(N2CCOCC2)cc1=O	-9.96
CC(=O)N1CCc2[nH]cnc2C12CCN(C(=O)Cc1ccccn1)CC2	1.76
CCC(NC(=O)c1cc(NC(C)=O)ccc1Cl)c1cc(C)ccn1 (centres undefined)	-16.5
Cc1ccnc(CNC(=O)C2CC(=O)N(CCN(C)C)C2)c1 (centres undefined)	-5.79
COc1ccccc1CN1C(=O)O[C@@H]2CN(S(=O)(=O)N(C)C)C[C@@H]21	2.54
CC(C)n1cc(C(=O)NCCc2cn3ccsc3n2)cn1	8.67
CCc1cnc(NCc2ccccc2Cn2cccn2)nc1	-2.45
COc1cc(OC)c2nc(NCCN3CCNC3=O)cc(C)c2c1	-3.4
Cc1nn(-c2ccccc2)c2nc(C(C)(C)CN3CCN(C)CC3)[nH]c12	-2.13
CCN1CCCC(c2c(-c3ccccc3)ncn2CCc2c[nH]cn2)C1 (centres undefined)	-10.9
O=C(NCCn1ccnc1-c1cc2n(n1)CCNC2)c1ccc(F)cc1	-16.9
CCc1cnc(C)nc1N(C)CCCc1cnn(C)c1	-10
CC1(C)CNC(=O)c2nc(CCN3CCC(C(N)=O)CC3)[nH]c2C1	-1.35
CC(C)n1cnnc1CN(C)C(=O)C1CCCN(C2CCN(C)CC2)C1 (centres undefined)	-1.26
COCC(NC(=O)c1cc(NC(C)=O)ccc1Cl)c1ccccn1 (centres undefined)	-12.1
O=C(c1cncc(N2CCC3(CC2)NCCNC3=O)n1)N1CCCCC1	-2.4
NC(=O)C(NCc1nn(-c2ccccc2)c2c1CCC2)c1ccccc1 (centres undefined)	-5.86
CCc1ccc(C(=O)N2CCCN(Cc3nccn3CC)CC2)s1	-8.72
Cc1ccccc1-c1noc(CN2CCc3cncnc3C2)n1	-11.5
Cc1cc(C)n(CC2CCCN2C(=O)CCCNc2ncccn2)n1 (centres undefined)	-19

SMILES	cytotoxicity at 10 µM [%]
COc1ccc2c(c1)CN(Cc1nc3ccsc3c(=O)[nH]1)CC2	-4.64
CCN1CCN(c2ccc(CNC(=O)c3c(C)noc3C)cn2)CC1	0.265
Cc1ccn2cc(C(=O)N3CCCC3c3c(C)nn(C)c3C)nc2c1 (centres undefined)	3.2
COc1cc(C(=O)N2CCCC(CNS(C)(=O)=O)C2)cc(OC)c1C (centres undefined)	-7.69
O=C(CSc1ccc(F)c(F)c1)NS(=O)(=O)c1ccc2c(c1)OCCO2	-4.28
CC(=O)N1CCCCCC1C1CCN(Cc2nc(C(C)C)no2)CC1 (centres undefined)	6.27
COc1ccc(CC(=O)N2CCN(C)c3ncccc3C2)cc1	-5.79
CN(C)Cc1cc(C2CCCCN2S(=O)(=O)Cc2ccccc2)nn1C (centres undefined)	0.57
O=C(Cc1cccnc1)N1CCC2(CC1)CCN(C1CCOCC1)CC2	-8.25
COc1ncc(C2(O)CCN(Cc3cccs3)CC2)c(OC)n1	1.9
O=C(c1cnoc1)N1CCC[C@]2(C[C@@H](OCc3ccccn3)CO2)C1	-9.47
O=C1NCCCCC1NCc1csc(-c2ccccn2)n1 (centres undefined)	7.5
Cc1sc(Br)cc1S(=O)(=O)NCCCN	0.973
Cc1cccc(CC(=O)N2CCCCC2CN)c1 (centres undefined)	5.68
O=C(c1cocn1)N1CCC2(CC1)COC(COCc1ccccn1)C2 (centres undefined)	-116
CN(C)C(=O)CN1CCC2(C1)CN(CC1CCOC1)C2 (centres undefined)	8.43
CN1CC(=O)N(c2ccccc2)CC12CCN(Cc1cccnc1)C2 (centres undefined)	-2.09
Cc1ccc(N2CCN(Cc3ccccc3)C3(CCNCC3)C2=O)cn1	12.1
O=C(CCn1cccn1)N1C[C@H]2CC[C@@H](C1)N(Cc1ccccn1)C2=O	-13.6
CN(C)C(=O)CN1C[C@H]2CC[C@@H](C1)N(C(=O)CCCn1cncn1)C2	0.612
C/C(Cl)=C/CNC(=O)C1CCC2(CC1)CN(C)C(=O)c1ccccc1O2 (centres undefined)	4.52
O=C(O)c1cc(C=Cc2cccc3ccccc23)ncn1	-12.1
